Converted amounts (≈) assume the structure as drawn.
Columns and labels:
[1] = Aqueous solubility of the compound in phosphate buffer at pH 7.4; type: physicochemical
Outline: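 Excess solid was stirred for 3 h in pH 1.2 hydrochloric acid or pH 7.4 phosphate buffer, then filtered through 0.45 μm. Absorbance at the UV maximum was compared with a methanol standard, C′ = A′C/A, with values reported in mg/mL. Determined at 30 °C; mean ± SD, n = 3.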

[2] = test system: Cryptococcus neoformans; test: Antimicrobial activity against Cryptococcus neoformans 32609 after 72 hrs by serial dilution method; type: functional; conditions: Cryptococcus neoformans, 32609, 72 h
Outline: (§1)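 Broth serial dilution MIC in 96-well plates following NCCLS/CLSI methods. Compounds were dissolved in DMSO and serially diluted in growth medium, with incubation at 35 °C. […] C. parapsilosis 22019 served as the quality-control strain in each assay.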

[3] = test system: Nakaseomyces glabratus; test: Antimicrobial activity against Candida glabrata 537 after 24 hrs by serial dilution method; type: functional; conditions: Nakaseomyces glabratus, 537, 24 h; outline: as §1
[4] = test system: Candida parapsilosis; test: Antimicrobial activity against Candida parapsilosis 22019 after 24 hrs by serial dilution method; type: functional; conditions: Lodderomyces parapsilosis, 22019, 24 h; outline: as §1
[5] = test system: Candida albicans; test: Antimicrobial activity against Candida albicans SC5314 after 24 hrs by serial dilution method; type: functional; conditions: SC5314, 24 h; outline: as §1
[6] = test system: Aspergillus fumigatus; test: Antimicrobial activity against Aspergillus fumigatus 7544 after 48 hrs by serial dilution method; type: functional; conditions: Aspergillus fumigatus, 7544, 48 h; outline: as §1
[7] = test system: Candida albicans; test: Antimicrobial activity against Candida albicans Y0109 after 24 hrs by serial dilution method; type: functional; conditions: Y0109, 24 h; outline: as §1

SMILES	MIC [2]	MIC [3]	MIC [4]	MIC [5]	MIC [6]	MIC [7]	solubility [1]
C[C@@H](N1CCc2nc(-c3cncnc3)sc2C1)[C@](O)(Cn1cncn1)c1ccc(F)cc1F.O=S(=O)(O)O							108 mg/mL
C[C@@H](N1CCn2nc(-c3cncnc3)nc2C1)[C@](O)(Cn1cncn1)c1ccc(F)cc1F	0.0625 µg/mL (≈ 0.138 µM)	0.0625 µg/mL (≈ 0.138 µM)	0.0625 µg/mL (≈ 0.138 µM)	0.0312 µg/mL (≈ 0.0689 µM)	32 µg/mL (≈ 70.6 µM)	0.125 µg/mL (≈ 0.276 µM)	
C[C@@H](N1CCc2sc(-c3ccc(Cl)cc3)cc2C1)[C@](O)(Cn1cncn1)c1ccc(F)cc1F	8 µg/mL (≈ 16 µM)	16 µg/mL (≈ 31.9 µM)	16 µg/mL (≈ 31.9 µM)	4 µg/mL (≈ 7.98 µM)	32 µg/mL (≈ 63.9 µM)	8 µg/mL (≈ 16 µM)	
C[C@@H](N1CCc2sc(-c3cccc(C#N)c3)cc2C1)[C@](O)(Cn1cncn1)c1ccc(F)cc1F	2 µg/mL (≈ 4.07 µM)	8 µg/mL (≈ 16.3 µM)	4 µg/mL (≈ 8.14 µM)	2 µg/mL (≈ 4.07 µM)	64 µg/mL (≈ 130 µM)	4 µg/mL (≈ 8.14 µM)	
C[C@@H](N1CCc2cc(Br)sc2C1)[C@](O)(Cn1cncn1)c1ccc(F)cc1F	0.5 µg/mL (≈ 1.07 µM)	1 µg/mL (≈ 2.13 µM)	2 µg/mL (≈ 4.26 µM)	1 µg/mL (≈ 2.13 µM)	32 µg/mL (≈ 68.2 µM)	0.5 µg/mL (≈ 1.07 µM)	
COc1ccc(-c2nc3c(s2)CN([C@H](C)[C@](O)(Cn2cncn2)c2ccc(F)cc2F)CC3)cc1	1 µg/mL (≈ 2.01 µM)	1 µg/mL (≈ 2.01 µM)	0.5 µg/mL (≈ 1 µM)	1 µg/mL (≈ 2.01 µM)	16 µg/mL (≈ 32.2 µM)	1 µg/mL (≈ 2.01 µM)	
C[C@@H](N1CCc2nc(-c3ccc(Br)cc3)sc2C1)[C@](O)(Cn1cncn1)c1ccc(F)cc1F	1 µg/mL (≈ 1.83 µM)	2 µg/mL (≈ 3.66 µM)	4 µg/mL (≈ 7.32 µM)	1 µg/mL (≈ 1.83 µM)	16 µg/mL (≈ 29.3 µM)	1 µg/mL (≈ 1.83 µM)	
C[C@@H](N1CCn2nnc(-c3ccncc3)c2C1)[C@](O)(Cn1cncn1)c1ccc(F)cc1F	16 µg/mL (≈ 35.4 µM)	8 µg/mL (≈ 17.7 µM)	4 µg/mL (≈ 8.84 µM)	1 µg/mL (≈ 2.21 µM)	> 16 µg/mL	4 µg/mL (≈ 8.84 µM)	
Br.C[C@@H](N1CCc2nc(-c3cncnc3)sc2C1)[C@](O)(Cn1cncn1)c1ccc(F)cc1F							12.1 mg/mL

Continued, in another order:

MIC [2]	MIC [3]	MIC [4]	MIC [5]	MIC [6]	MIC [7]	SMILES	solubility [1]
2 µg/mL (≈ 4.13 µM)	4 µg/mL (≈ 8.26 µM)	8 µg/mL (≈ 16.5 µM)	2 µg/mL (≈ 4.13 µM)	64 µg/mL (≈ 132 µM)	2 µg/mL (≈ 4.13 µM)	C[C@@H](N1CCc2sc(-c3ccc(F)cc3)cc2C1)[C@](O)(Cn1cncn1)c1ccc(F)cc1F	
8 µg/mL (≈ 17.7 µM)	8 µg/mL (≈ 17.7 µM)	4 µg/mL (≈ 8.86 µM)	1 µg/mL (≈ 2.21 µM)	> 16 µg/mL	2 µg/mL (≈ 4.43 µM)	C[C@@H](N1CCn2nnc(-c3ccccc3)c2C1)[C@](O)(Cn1cncn1)c1ccc(F)cc1F	
2 µg/mL (≈ 4.05 µM)	1 µg/mL (≈ 2.03 µM)	1 µg/mL (≈ 2.03 µM)	0.5 µg/mL (≈ 1.01 µM)	16 µg/mL (≈ 32.4 µM)	0.5 µg/mL (≈ 1.01 µM)	CC(C)c1ccc(-c2nc3n(n2)CCN([C@H](C)[C@](O)(Cn2cncn2)c2ccc(F)cc2F)C3)cc1	
0.125 µg/mL (≈ 0.269 µM)	0.125 µg/mL (≈ 0.269 µM)	0.125 µg/mL (≈ 0.269 µM)	0.0625 µg/mL (≈ 0.135 µM)	32 µg/mL (≈ 68.9 µM)	0.0625 µg/mL (≈ 0.135 µM)	Cc1ccc(-c2cn3c(n2)CN([C@H](C)[C@](O)(Cn2cncn2)c2ccc(F)cc2F)CC3)cc1	
0.25 µg/mL (≈ 0.534 µM)	0.25 µg/mL (≈ 0.534 µM)	0.125 µg/mL (≈ 0.267 µM)	0.125 µg/mL (≈ 0.267 µM)	64 µg/mL (≈ 137 µM)	0.25 µg/mL (≈ 0.534 µM)	C[C@@H](N1CCn2cc(-c3cccc(F)c3)nc2C1)[C@](O)(Cn1cncn1)c1ccc(F)cc1F	
1 µg/mL (≈ 2.06 µM)	1 µg/mL (≈ 2.06 µM)	4 µg/mL (≈ 8.26 µM)	1 µg/mL (≈ 2.06 µM)	8 µg/mL (≈ 16.5 µM)	2 µg/mL (≈ 4.13 µM)	C[C@@H](N1CCc2sc(-c3cccc(F)c3)cc2C1)[C@](O)(Cn1cncn1)c1ccc(F)cc1F	
